The test system of series [1] is HCT-116. As to the kind of experiment: Antiproliferative activity against human HCT116 cells by MTT assay. The class given is functional, cell-based. For orientation: Tetrazolium dyes change colour on reduction, which living cells bring about.
A further series deals with Histone deacetylase 1 (Homo sapiens, UniProt Q13547). As to the kind of experiment: Inhibition of human recombinant HDAC1.
The target in series [2] is Histone deacetylase (Homo sapiens) (UniProt Q13547+O15379+Q9UBN7+Q92769+Q9UQL6+Q8WUI4+Q9BY41+Q96DB2+P56524+Q9UKV0+Q969S8). As to the kind of experiment: Inhibition of HDAC assessed as ability to induce histone acetylation in human T24 cells. The class given is functional, cell-based. The conditions noted are these: T-24. The method, boiled down:
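T24 human bladder carcinoma cells treated at […] for 16 h. Histones acid-extracted, separated by SDS–PAGE and immunoblotted with antibodies specific for acetylated histone H4; total H4 also probed. Dose-dependence judged from blot.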

Series [3] can be described thus: Half life in iv dosed rat. Format: ADME, organism-based. Particulars: in vivo.
Series [4] has as its system HCT-116. In words: Cell cycle arrest in human HCT116 cells at G2/M phase. The class given is functional, cell-based. The essentials:
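HCT116 cells treated with compounds in 1% DMSO for 16 h, then harvested by trypsinization and fixed. DNA was stained with propidium iodide and analysed by flow cytometry. The (G2+M)/S ratio is the percentage of gated cells in G2/M divided by the percentage in S phase.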

Series [5] in a line: Bioavailability in rat. Format: ADME, organism-based. Particulars: in vivo.
A further series has as its system HMEC. As to the kind of experiment: Cytotoxicity against human HMEC cells. Format: functional, cell-based. The essentials: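 Cytotoxicity toward normal cells was measured as inhibition of proliferation of human normal mammary epithelial cells (HMEC), reported as IC50.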
The test system of the next series is T-24. As to the kind of experiment: Induction of p21 WAF1/Cip1 transcription in human T24 cells assessed by luciferase reporter gene activity. The class given is functional, cell-based. In general terms: A reporter such as luciferase makes a cellular process visible.
Another series relates to SW48. In words: Antitumor activity against human SW48 cells xenografted in mouse at 50 mg/kg, ip. Particulars: route intraperitoneal, read-out: TGI. The class given is functional. The method, boiled down: (§1)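 Human tumour cells grown as xenografts in mice; compounds given daily by intraperitoneal injection. Antitumour activity is expressed as % tumour growth inhibition relative to vehicle-treated controls. Body weight was followed as the measure of gross toxicity.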
Background: In xenograft studies the graft and the host belong to different species.

Series [6] has as its system HCT-116. As to the kind of experiment: Antitumor activity against human HCT116 cells xenografted in mouse at 50 mg/kg, ip. Format: functional. The conditions noted are these: HCT-116, ip, route intraperitoneal, read-out: TGI. The essentials: as §1

pIC50: −log10 of the molar value. Active and inactive are the calls of the source.

Histone deacetylase 1, sequence (Q13547 whole entry): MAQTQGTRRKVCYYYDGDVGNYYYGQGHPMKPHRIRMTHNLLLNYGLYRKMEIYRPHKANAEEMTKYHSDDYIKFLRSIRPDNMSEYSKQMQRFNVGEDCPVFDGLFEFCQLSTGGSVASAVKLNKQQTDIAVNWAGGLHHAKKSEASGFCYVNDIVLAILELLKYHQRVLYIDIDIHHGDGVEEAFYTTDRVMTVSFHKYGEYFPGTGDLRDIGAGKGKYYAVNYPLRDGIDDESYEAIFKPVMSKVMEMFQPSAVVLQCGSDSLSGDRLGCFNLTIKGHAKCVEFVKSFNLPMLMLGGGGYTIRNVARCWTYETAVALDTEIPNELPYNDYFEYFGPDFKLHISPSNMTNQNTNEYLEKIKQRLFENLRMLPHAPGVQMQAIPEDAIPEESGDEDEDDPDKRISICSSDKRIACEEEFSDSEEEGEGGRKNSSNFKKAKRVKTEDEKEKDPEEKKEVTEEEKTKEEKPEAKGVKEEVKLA

As a reminder, the pIC50 is the negative decadic logarithm of the IC50, by convention in mol/L. As for `Nc1ccccc1NC(=O)/C=C/c1ccc(NCc2ccc(F)cc2)nc1`, the figures for the pIC50 in the series with HCT-116 [1] and on Histone deacetylase 1 were 5.70 and 5.30, respectively.

For `COc1cc(CNc2ccc(C(=O)Nc3ccccc3N)cc2)cc(OC)c1OC`, the figures for the pIC50 with HCT-116 [1] and at Histone deacetylase 1 were 5.70 and 5.52, respectively.

Take `CN(C)c1ccc(CNc2ccc(/C=C/C(=O)Nc3ccccc3N)cn2)cc1`: the pIC50 in the series on HCT-116 [1] was 5.52; on Histone deacetylase 1, 5.40.

`COc1cc(NCc2ccc(C(=O)Nc3ccccc3N)cc2)cc(OC)c1OC`: the pIC50 in the series on HCT-116 [1] is 5.70; on Histone deacetylase 1, 5.52.

Consider `Nc1ccccc1NC(=O)/C=C/c1ccc(NCCNc2ccccc2)nc1`, for which the pIC50 with HCT-116 [1] was 5.30; at Histone deacetylase 1, 5.70.

In the case of `COc1ccc(CNc2ccc(/C=C/C(=O)Nc3ccccc3N)cn2)cc1`, at Histone deacetylase 1, the pIC50 was 5.70.

In the case of `Nc1ccccc1NC(=O)/C=C/c1ccc(CNc2ccccc2)cc1`, the results for the pIC50 in the series with HCT-116 [1] and at Histone deacetylase 1 were 4.96 and 4.77, respectively.

For the compound `Nc1ccccc1NC(=O)/C=C/c1ccc(NCc2ccccc2)nc1`, on Histone deacetylase 1, the pIC50 is 5.52.

For `COc1ccc(NCc2ccc(/C=C/C(=O)Nc3ccccc3N)cc2)cc1OC`, the pIC50 in the series with HCT-116 [1] was 5.30; at Histone deacetylase 1 it was 5.70.

With `Nc1ccccc1NC(=O)/C=C/c1ccc(NCc2ccc(OC(F)(F)F)cc2)nc1`, the pIC50 in the series with HCT-116 [1] is 5.40; at Histone deacetylase 1 it was 5.70.

As to `COc1ccccc1NCc1ccc(/C=C/C(=O)Nc2ccccc2N)cc1`, on Histone deacetylase 1, the pIC50 was 4.66.

For orientation: half-life means the time needed for the level to fall by half in the phase considered. High values mean slow loss, low ones fast loss. The term bioavailability denotes the share of a dose that reaches the circulation, judged against a reference dose that is usually intravenous. Lower therefore signals little systemic uptake. Consider `COc1cc(NCc2ccc(/C=C/C(=O)Nc3ccccc3N)cc2)cc(OC)c1OC`, for which the Activity result in [2] is “Dose-dependent effect”. In series [3], this compound gave a half-life of 1.8 h. Moreover, the outcome in the series with HCT-116 [4] and in the series on T-24 was Active. In series [5], this compound registered a bioavailability of 65%. Also, the pIC50 on Histone deacetylase 1 is 5.70; in the series with HMEC, 4.41.

On to `COc1ccc(CNc2ccc(C(=O)Nc3ccccc3N)cc2)cc1OC`, for which, at Histone deacetylase 1, the pIC50 is 5.40.

As for `COc1cc(NCc2ccc(/C=C/C(=O)Nc3ccccc3N)cn2)cc(OC)c1OC`, the pIC50 on Histone deacetylase 1 is 5.52.

Regarding `Nc1ccccc1NC(=O)/C=C/c1ccc(NCc2ccc(OC(F)(F)F)cc2)cc1`, the pIC50 in the series with HCT-116 [1] was 4.30; on Histone deacetylase 1, 5.30.

For the compound `COc1cc(CNc2ccc(/C=C/C(=O)Nc3ccccc3N)cn2)cc(OC)c1OC`, the pIC50 on Histone deacetylase 1 is 5.40.

Take `COc1cccc(NCc2ccc(/C=C/C(=O)Nc3ccccc3N)cc2)c1`: the results for the negative-log IC50 (pIC50) in the series on HCT-116 [1] and at Histone deacetylase 1 were 5.00 and 4.77, respectively.

As to `COc1cc(CNc2ccc(C(=O)Nc3ccccc3N)cn2)cc(OC)c1OC`, the pIC50 was 5.52 in the series with HCT-116 [1] and 5.30 on Histone deacetylase 1.

For `Nc1ccccc1NC(=O)/C=C/c1ccc(NCc2ccncc2)nc1`, the pIC50 was 5.15 in the series with HCT-116 [1] and 5.40 on Histone deacetylase 1.

Consider `Nc1ccccc1NC(=O)/C=C/c1ccc(NCc2ccc([N+](=O)[O-])cc2)cc1`, for which the pIC50 was 4.82 with HCT-116 [1] and 5.40 at Histone deacetylase 1.

For `COc1ccc(CNc2ccc(C(=O)Nc3ccccc3N)cn2)cc1`, at Histone deacetylase 1, the pIC50 was 5.40.

Consider `COc1ccc(CNc2ccc(/C=C/C(=O)Nc3ccccc3N)cc2)cc1`, for which the pIC50 on Histone deacetylase 1 was 5.40.

In the case of `COc1ccc(NCc2ccc(C(=O)Nc3ccccc3N)cc2)cc1OC`, the Activity result in series [2] is “Dose-dependent effect”. The same compound gave a half-life in [3] of 0.7 h. The result in the series on HCT-116 [4] and in the series on T-24 was Active. For the same compound, the inhibition in vivo at 50 mg/kg with SW48 and with HCT-116 [6] was 66% in each case. In the series on HMEC, this compound showed a pIC50 of 4.82.

On to `COc1ccc(CCNc2ccc(C(=O)Nc3ccccc3N)cn2)cc1`, for which the pIC50 on Histone deacetylase 1 is 5.52.

`COc1ccc(CNc2ccc(C(=O)Nc3ccccc3N)cc2)cc1`: the negative logarithm of the IC50 (pIC50) with HCT-116 [1] was 6.00; at Histone deacetylase 1, 5.70.

With `Nc1ccccc1NC(=O)/C=C/c1ccc(NCCCc2ccccc2)nc1`, the figures for the negative logarithm of the IC50 (pIC50) in the series with HCT-116 [1] and on Histone deacetylase 1 were 5.70 and 5.52, respectively.

As for `COc1ccc(NCc2ccc(C(=O)Nc3ccccc3N)cc2)cc1`, the values for the negative-log IC50 (pIC50) in the series with HCT-116 [1] and at Histone deacetylase 1 were 5.70 and 6.22, respectively.

For the compound `COc1ccc(NCc2ccc(/C=C/C(=O)Nc3ccccc3N)cc2)cc1`, the pIC50 on Histone deacetylase 1 was 5.40.

Turning to `COc1cc(N(C)Cc2ccc(/C=C/C(=O)Nc3ccccc3N)cc2)cc(OC)c1OC`, the pIC50 with HCT-116 [1] is 5.30; at Histone deacetylase 1, 5.52.

With `Nc1ccccc1NC(=O)/C=C/c1ccc(NCc2ccncc2)cc1`, the pIC50 in the series with HCT-116 [1] was 5.70; at Histone deacetylase 1, 5.00.

The record behind these values is ChEMBL document CHEMBL1146002, “Substituted N-(2-aminophenyl)-benzamides, (E)-N-(2-aminophenyl)-acrylamides and their analogues: novel classes of histone deacetylase inhibitors” (Bioorg Med Chem Lett, 2006).
